One assay deals with T1, hMAO-A (Homo sapiens, UniProt P21397).
T1 sequence (P21397 1-527): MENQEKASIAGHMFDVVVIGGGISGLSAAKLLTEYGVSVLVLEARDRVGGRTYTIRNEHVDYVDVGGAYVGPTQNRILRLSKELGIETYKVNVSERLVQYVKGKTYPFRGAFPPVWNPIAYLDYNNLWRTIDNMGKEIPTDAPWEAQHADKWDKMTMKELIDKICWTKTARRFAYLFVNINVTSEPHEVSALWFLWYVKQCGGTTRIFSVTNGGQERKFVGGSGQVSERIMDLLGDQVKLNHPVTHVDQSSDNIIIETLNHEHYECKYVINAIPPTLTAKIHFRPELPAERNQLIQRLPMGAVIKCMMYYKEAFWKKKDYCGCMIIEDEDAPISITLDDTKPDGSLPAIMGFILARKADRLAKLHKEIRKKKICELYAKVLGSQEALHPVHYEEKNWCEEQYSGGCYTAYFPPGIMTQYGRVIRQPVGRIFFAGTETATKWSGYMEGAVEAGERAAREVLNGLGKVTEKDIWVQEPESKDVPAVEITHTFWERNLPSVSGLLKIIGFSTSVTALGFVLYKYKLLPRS
The assay is described as follows: hMAO-A inhibition assay. Format: biochemical.

A further assay concerns the target T2, hMAO-B (Homo sapiens, UniProt P27338).
T2 sequence (P27338 1-520): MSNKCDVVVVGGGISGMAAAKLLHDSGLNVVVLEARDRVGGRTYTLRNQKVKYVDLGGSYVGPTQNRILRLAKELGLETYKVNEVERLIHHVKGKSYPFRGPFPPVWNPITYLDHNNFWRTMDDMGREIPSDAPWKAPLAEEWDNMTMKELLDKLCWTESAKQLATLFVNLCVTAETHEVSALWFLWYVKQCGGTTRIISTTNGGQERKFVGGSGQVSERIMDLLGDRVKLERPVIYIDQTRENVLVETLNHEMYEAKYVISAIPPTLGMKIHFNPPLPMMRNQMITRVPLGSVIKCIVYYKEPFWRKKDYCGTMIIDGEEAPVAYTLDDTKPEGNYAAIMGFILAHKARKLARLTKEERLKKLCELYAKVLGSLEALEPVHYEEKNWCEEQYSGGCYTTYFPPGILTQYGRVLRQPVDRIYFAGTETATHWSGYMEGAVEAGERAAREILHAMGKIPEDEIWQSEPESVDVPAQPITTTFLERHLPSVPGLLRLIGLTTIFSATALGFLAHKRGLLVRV
The assay is described as follows: hMAO-B inhibition assay. Format: biochemical. To be noted: for inhibition at 1 µM: read-out: hMAO-B Inhibition (%), at 1 µM.

Another assay deals with LPS-stimulated BV2 cells. Briefly: NO, TNF-α and IL-1β production in LPS-stimulated BV2 microglial cells. Format: cell-based. The conditions noted are these: LPS 100 ng/mL, 24 h. Summed up:
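BV2 microglia were grown 48 h at 37 °C, then pre-treated with test compound for 6 h at 37 °C under 5% CO2, with 0.5% DMSO as vehicle. Medium was replaced by DMEM containing LPS 100 ng/mL (final) for 24 h at 37 °C. NO in the medium was measured with a nitric oxide assay kit; TNF-α and IL-1β by ELISA. Data are mean ± SD of ≥3 independent experiments, compared by Student's t-test.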

Consider 13 compounds from publication PMC11906766 (Scientific Reports, 2025).

One may read the IC50 as the point on the concentration scale where inhibition reaches its midpoint. For orientation: inhibition means the drop in the measured response relative to a control, in per cent.

On to `O=C(C=Cc1ccccc1)c1ccccc1` [Compound 1, 1,3-diphenyl-2-propen-1-one, reference compound], for which the half-maximal inhibitory concentration (IC50) against hMAO-A was over 40 µM.
Regarding `O=C(/C=C/c1ccccc1)c1cccs1` [Compound 2, (E)−3-phenyl-1-(thiophen-2-yl)prop-2-en-1-one], the half-maximal inhibitory concentration (IC50) against hMAO-A is over 40 µM. On hMAO-B, the half-inhibitory concentration (IC50) came out at 10.6 ± 1.4 µM and the inhibition at 1 µM was 23.8%. Further, the “Selectivity Index (SI)” value at hMAO-B (SI = IC50 (hMAO-A) / IC50 (hMAO-B)) is given as over 3.
Turning to `O=C(/C=C/c1ccc2ccccc2c1)c1cccs1` [Compound 8, (E)−3-(naphthalen-2-yl)−1-(thiophen-2-yl)prop-2-en-1-one], the half-maximal inhibitory concentration (IC50) on hMAO-A is over 40 µM. In addition, on hMAO-B, the inhibition at 1 µM came out at 27%.
Taken in the same sequence, the figures for `COc1ccc(/C=C/C(=O)c2cccs2)cc1` [Compound 9, (E)−3-(4-methoxyphenyl)−1-(thiophen-2-yl)prop-2-en-1-one] were over 40 µM and 51.7%.
Compound `COc1ccc(/C=C/C(=O)c2cccs2)cc1OC` [Compound 10, (E)−3-(3,4-dimethoxyphenyl)−1-(thiophen-2-yl)prop-2-en-1-one] displayed an IC50 against hMAO-A of over 40 µM. Besides, on hMAO-B, the inhibition at 1 µM is under 5%.
Take `COc1ccc(/C=C/C(=O)c2cccs2)cc1O` [Compound 11, (E)−3-(3-hydroxy-4-methoxyphenyl)−1-(thiophen-2-yl)prop-2-en-1-one]: the IC50 against hMAO-A is over 40 µM. Also, the inhibition at 1 µM on hMAO-B amounted to 16.6%.
Taken in the same sequence, the figures for `COc1ccc(/C=C/C(=O)c2ccc(Cl)s2)cc1OC` [Compound 16, (E)−1-(5-chlorothiophen-2-yl)−3-(3,4-dimethoxyphenyl)prop-2-en-1-one] were over 40 µM and 14.5%.
In the case of `COc1ccc(/C=C/C(=O)c2ccc(Br)s2)cc1OC` [Compound 18, (E)−1-(5-bromothiophen-2-yl)−3-(3,4-dimethoxyphenyl)prop-2-en-1-one], at hMAO-A, the IC50 was over 40 µM. Moreover, the inhibition at 1 µM on hMAO-B is 12.3%.
Turning to `COc1ccc(/C=C/C(=O)c2ccc(C)s2)cc1O` [Compound 19, (E)−3-(3-hydroxy-4-methoxyphenyl)−1-(5-methylthiophen-2-yl)prop-2-en-1-one], at hMAO-A, the IC50 was over 40 µM. On hMAO-B, the inhibition at 1 µM was determined as 28.2%.
Taken in the same sequence, the figures for `COc1ccc(/C=C/C(=O)c2ccco2)cc1O` [Compound 20, (E)−1-(furan-2-yl)−3-(3-hydroxy-4-methoxyphenyl)prop-2-en-1-one] were over 40 µM and under 5%.
For `COc1ccc(/C=C/C(=O)c2ccc(C)o2)cc1O` [Compound 21, (E)−3-(3-hydroxy-4-methoxyphenyl)−1-(5-methylfuran-2-yl)prop-2-en-1-one] the same measures were over 40 µM and under 5%.
The compound `COc1ccc(/C=C/C(=O)c2ccc[nH]2)cc1O` [Compound 22, (E)−3-(3-hydroxy-4-methoxyphenyl)−1-(1H-pyrrol-2-yl)prop-2-en-1-one] yielded a half-maximal inhibitory concentration (IC50) against hMAO-A of over 40 µM. Also, at hMAO-B, the inhibition at 1 µM was under 5%.
Turning to lipopolysaccharide [LPS], in the assay on LPS-stimulated BV2 cells, the “level of IL-1β compared to the control group” value was 30.4 fold, the “level of NO compared to the control group” value worked out at 11.4 fold and the “level of TNF-α compared to the control group” value is 26.3 fold.
